The nature of data set [1]: Aqueous solubility of the compound at pH 5. Type of data set: physicochemical. As to conditions: aqueous medium.
Data set [2] has as its system Cryptococcus neoformans. The data set can be described thus: Antifungal activity against wild type fluconazole-sensitive Cryptococcus neoformans serotype A H99 at pH 7 measured over 4 days. Type of data set: functional, organism-based. The settings on record: var grubii H99 , 96 h. The procedure, abridged: (§1)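 YPD-grown exponential-phase yeasts, hemacytometer-counted, diluted into RPMI buffered to pH 7.0 with 25 mM HEPES (or pH 5.0 with […] for pH comparison) at 2 x 10^3 per well; two-fold series 40 to 0.078 µM, 37 °C, agitated twice daily. A595 followed over 4 days versus DMSO controls; day-3 turbidity fitted by 4-parameter regression for IC50; MIC = growth ≤10% of untreated.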

Data set [3] deals with Histoplasma capsulatum. The data set can be described thus: Antifungal activity against Histoplasma capsulatum G217B ATCC 26032 at pH 7 measured over 5 days. In kind it is functional, organism-based. The settings on record: G217B ATCC 26032, 120 h. The procedure, abridged:
(§2)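 Yeasts pre-grown in HMM (37 °C, 5% CO2) to exponential phase, counted by hemacytometer, diluted into RPMI buffered with 25 mM HEPES (pH 7.0) or 25 mM MOPS (pH 5.0) at 5 x 10^5 per well; two-fold dilutions 40 to 0.078 µM, 37 °C, agitated twice daily. A595 read over 5 days, normalized to DMSO controls; 4-day data fitted by 4-parameter regression for IC50; MIC = ≤10% growth.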

Data set [4] in a line: Aqueous solubility of the compound at pH 7. Type of data set: physicochemical. As to conditions: aqueous medium.
Data set [5] deals with Histoplasma capsulatum. The data set can be described thus: Antifungal activity against Histoplasma capsulatum G217B ATCC 26032 at pH 5 measured over 5 days. Type of data set: functional, organism-based. The settings on record: G217B ATCC 26032, 120 h. An outline of the steps: as §2
Data set [6] can be described thus: Ratio of aqueous solubility at pH 5 to aqueous solubility at pH 7. In kind it is physicochemical. The settings on record: buffer.
In data set [7] the test system is Cryptococcus neoformans. Put plainly: Antifungal activity against wild type fluconazole-sensitive Cryptococcus neoformans serotype A H99 at pH 5 measured over 4 days. The settings on record: var grubii H99 , 96 h. Type of data set: functional, organism-based. The procedure, abridged:
as §1

Data set [8] has as its system P388D1. Put plainly: Cytotoxicity against mouse P388D1 cells assessed as reduction in cell viability after 72 hrs by resazurin-based fluorescence assay. The settings on record: P388D1, 72 h. An outline of the steps: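 P388D1 cells in Ham's F-12 + 10% FBS + 2 mM L-glutamine seeded at 5 x 10^3 per well, adhered overnight, exposed to compounds 80 to 0.3 µM for 72 h. Viability read as resorufin fluorescence (530/590 nm) after 0.1 mM resazurin, pre-saturation time points, versus untreated cells; three biological replicates; IC50 by non-linear regression.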

The nature of data set [9]: Therapeutic index, ratio of IC50 for mouse P388D1 cells to IC50 for Histoplasma capsulatum G217B ATCC 26032. As to conditions: read-out: Ratio IC50. Type of data set: toxicity. The procedure, abridged: (§3)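 Ratio of P388D1 IC50 (72 h resazurin viability, 80 to 0.3 µM) to yeast IC50 from RPMI/HEPES pH 7.0 broth dilution with A595 turbidity and 4-parameter regression.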

Data set [10] can be described thus: Therapeutic index, ratio of IC50 for mouse P388D1 cells to IC50 for wild type Cryptococcus neoformans serotype A H99. Type of data set: toxicity. The settings on record: read-out: Ratio IC50. An outline of the steps:
as §3

Data set [11] has as its system Cryptococcus neoformans. Put plainly: Antifungal activity against wild-type fluconazole-sensitive Cryptococcus neoformans serotype D B3501 measured over 4 days. The settings on record: B3501, 96 h. Type of data set: functional, organism-based. An outline of the steps:
as §1

Data set [12] has as its system Cryptococcus neoformans. The data set can be described thus: Antifungal activity against fluconazole-resistant Cryptococcus neoformans serotype A MRL862 harboring erg11 mutant measured over 4 days. In kind it is functional, organism-based. As to conditions: MRL862, 96 h. An outline of the steps:
as §1

Data set [13] has as its system Histoplasma capsulatum. Put plainly: Antifungal activity against RFP expressing Histoplasma capsulatum infected in LacZ-expressing mouse P388D1 cells incubated for 6 days measured daily by fluorescence assay. Type of data set: functional, organism-based. The settings on record: for MIC: 144 h; for IC50: P388D1, 144 h. The procedure, abridged: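 LacZ-expressing P388D1 macrophages (3x10^4 per well, adhered 3 h) infected with RFP Histoplasma yeasts at MOI 1:2 for 3 h, medium replaced with F-12 + 10% serum, overnight at 37 °C, then compound gradient added for 6 days. RFP fluorescence (530/590 nm) read daily; day-4 values relative to untreated infected cells fitted by non-linear regression; triplicate.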

The subject of data set [14] is Cryptococcus neoformans. Put plainly: Antifungal activity against fluconazole-resistant Cryptococcus neoformans serotype A TES9 harboring erg11 mutant measured over 4 days. In kind it is functional, organism-based. As to conditions: TES9, 96 h. The procedure, abridged:
as §1

Data set [15] has as its system Cryptococcus neoformans. Put plainly: Antifungal activity against Cryptococcus neoformans TDY271 after 72 hrs by microdilution assay. Type of data set: functional, organism-based. The settings on record: TDY271, 72 h.
A short description of data set [16]: Therapeutic index, ratio of IC50 for mouse P388D1 cells to IC50 for Histoplasma capsulatum OSU76. Type of data set: toxicity. The settings on record: read-out: Ratio IC50.
Data set [17] deals with Histoplasma capsulatum. Put plainly: Fungistatic activity against Histoplasma capsulatum OSU76 after 2 to 24 hrs by colony forming assay. Type of data set: functional, organism-based.

Converted amounts (≈) assume the structure as drawn.

In general, solubility refers to the dissolved amount per volume that the medium holds. As usually defined, the IC50 is the concentration at which inhibition is half-maximal. The MIC90 is the lowest concentration that inhibits either 90% of growth or 90% of the strains tested, depending on the study. Low values mean greater potency, high ones weaker potency. Regarding `O=C(CCC1CCCCC1)Nc1ncc(Cc2ccnc3ccccc23)s1`, the solubility in data set [1] stood at 5 µg/mL (≈ 13.2 µM); in [4], 3 µg/mL (≈ 7.9 µM). For the same compound, the IC50 is above 20 µM in data set [2], above 20 µM in [3], 15.7 µM in data set [5] and above 20 µM in data set [7]. For the same compound, the MIC90 is above 40 µM in [3], 40 µM (≈ 15.2 µg/mL) in data set [5] and above 40 µM in data set [7]. Further, the Ratio in [6] is on record as 1.7.

`O=C(Nc1ncc(Cc2ccnc3ccccc23)s1)C1CCCCC1`: the values for the solubility in data set [1] and in data set [4] were 130 µg/mL (≈ 370 µM) and 70 µg/mL (≈ 199 µM), respectively. In addition, the IC50 worked out at 3.24 µM in data set [2]; 13.9 µM in [8]; 3.05 µM in [3]; 16.8 µM in [5]; 4.29 µM in [7]. Also, the selectivity ratio in [9] and in [10] was 5 each time. Besides, the MIC90 in data set [5] was 40 µM (≈ 14.1 µg/mL); in [7], 10 µM (≈ 3.51 µg/mL). For the same compound, the Ratio in data set [6] amounted to 1.9.

`O=C(CCC1CCCCC1)Nc1ncc(Cc2ccccn2)s1`: the solubility was determined as 60 µg/mL (≈ 182 µM) in data set [1] and 40 µg/mL (≈ 121 µM) in data set [4]. The half-inhibitory concentration (IC50) is above 20 µM in data set [2]; above 40 µM in data set [8]; 8.09 µM in data set [3]; above 20 µM in data set [5]; above 20 µM in data set [7]. Besides, the MIC90 was 20 µM (≈ 6.59 µg/mL) in data set [3], above 40 µM in data set [5] and above 40 µM in data set [7]. For the same compound, the selectivity ratio in data set [9] was above 5. Besides, the Ratio in [6] came to 1.5.

As usually defined, the MIC is the lowest concentration found to suppress growth. A lower MIC goes with inhibition by little substance. Regarding `O=C(c1cnc(NC(=O)C2CCCCC2)s1)c1cccc2ccccc12`, the IC50 is 380 nM in data set [11]; 0.89 µM in [2]; above 40 µM in data set [8]; 410 nM in data set [12]; 0.19 µM in [3]; 710 nM in [13]. In data set [14], this compound had an IC50 of 470 nM. The MIC90 in data set [11] is 1.25 µM (≈ 0.456 µg/mL); in data set [2] it was 2.5 µM (≈ 0.911 µg/mL); in data set [12] it was 1.25 µM (≈ 0.456 µg/mL); in [3] it was 0.31 µM (≈ 0.113 µg/mL); in [14] it was 1.25 µM (≈ 0.456 µg/mL). In [13], this compound yielded a minimum inhibitory concentration (MIC) of 1.25 µM (≈ 0.456 µg/mL). For the same compound, the selectivity ratio in data set [9] was above 211; in data set [10], above 45.

For `O=C(Nc1ncc(Cc2cccc3ccccc23)s1)C1CCCCC1`, the IC50 in [11] was 180 nM; in data set [2], 0.67 µM; in [8], above 40 µM; in [15], 1250 nM; in data set [12], 230 nM; in [3], 0.48 µM. Besides, the IC50 was 1260 nM in data set [13]; 200 nM in data set [14]; 6.75 µM in [5]; 870 nM in [17]; 3.04 µM in [7]. Further, the MIC90 in data set [11] is 0.63 µM (≈ 0.221 µg/mL); in data set [2], 1.25 µM (≈ 0.438 µg/mL); in data set [12], 0.63 µM (≈ 0.221 µg/mL); in data set [3], 1.25 µM (≈ 0.438 µg/mL); in data set [14], 0.63 µM (≈ 0.221 µg/mL); in [5], 10 µM (≈ 3.5 µg/mL). In [7], the MIC90 was 5 µM (≈ 1.75 µg/mL). Moreover, the solubility in data set [1] and in data set [4] was 4 µg/mL (≈ 11.4 µM) in each case. Further, in [13], the MIC was 2.5 µM (≈ 0.876 µg/mL). In addition, the selectivity ratio is above 83 in [9], above 60 in data set [10] and 63 in data set [16]. For the same compound, the Ratio in data set [6] is on record as 1.

With `O=C(Nc1ncc(Cc2cccnc2)s1)C1CCCCC1`, the results for the solubility in [1] and in data set [4] were 590 µg/mL (≈ 1960 µM) and 340 µg/mL (≈ 1130 µM), respectively. Also, the IC50 in data set [2], in data set [3], in data set [5] and in data set [7] was above 20 µM in each case. Further, the MIC90 in [5] and in data set [7] was above 40 µM each time. In data set [6], the Ratio was determined as 1.7.

Consider `O=C(CCC1CCCCC1)Nc1ncc(Cc2ccncc2)s1`, for which the solubility was 140 µg/mL (≈ 425 µM) in data set [1] and 40 µg/mL (≈ 121 µM) in [4]. Also, the IC50 in data set [2] was above 20 µM; in data set [8], above 40 µM; in data set [3] it was 7.67 µM; in [5] it was 11.1 µM; in data set [7], above 20 µM. Also, the results for the MIC90 in data set [3], in data set [5] and in data set [7] were 20 µM (≈ 6.59 µg/mL), 40 µM (≈ 13.2 µg/mL) and above 40 µM, respectively. Also, the selectivity ratio in data set [9] was above 5. The Ratio in data set [6] stood at 3.5.

With `O=C(Nc1ncc(Cc2ccccn2)s1)C1CCCCC1`, the results for the solubility in [1] and in data set [4] were 480 µg/mL (≈ 1590 µM) and 340 µg/mL (≈ 1130 µM), respectively. Moreover, the half-inhibitory concentration (IC50) is 7.17 µM in data set [2]; above 40 µM in data set [8]; 18.3 µM in data set [3]; above 20 µM in [5]; 15.6 µM in data set [7]. Besides, the MIC90 is 20 µM (≈ 6.03 µg/mL) in data set [2], 40 µM (≈ 12.1 µg/mL) in [3], above 40 µM in [5] and above 40 µM in data set [7]. Moreover, the selectivity ratio in data set [9] is above 2; in data set [10], above 6. Moreover, in [6], the Ratio came to 1.4.

Turning to `O=C(Nc1ncc(Cc2ccncc2)s1)C1CCCCC1`, the solubility is 1190 µg/mL (≈ 3950 µM) in data set [1] and 350 µg/mL (≈ 1160 µM) in [4]. Further, the IC50 in [2], in data set [3], in [5] and in data set [7] was above 20 µM each time. The MIC90 in data set [5] and in [7] was above 40 µM in each case. Besides, the Ratio in data set [6] came out at 3.4.

The values are drawn from ChEMBL document CHEMBL4219175, “Synthesis and biological evaluation of aminothiazoles against Histoplasma capsulatum and Cryptococcus neoformans” (Bioorg Med Chem, 2018).
